Measurements as given in ChEMBL document CHEMBL4765230, “Discovery of Orally Efficacious Phosphoinositide 3-Kinase δ Inhibitors with Improved Metabolic Stability” (J Med Chem, 2016).

Assays:
[1] = molecular target: T1, Phosphatidylinositol 4,5-bisphosphate 3-kinase catalytic subunit delta isoform (Homo sapiens, UniProt O00329); experiment: Inhibition of PI3K p110delta in human basophil assessed as reduction in anti-FCepsilonR1 mAb-stimulated basophil activation preincubated for 60 mins followed by anti-FCepsilonR1 mAb stimulation and measured after 25 mins by flow cytometry analysis
T1 sequence (O00329 whole entry): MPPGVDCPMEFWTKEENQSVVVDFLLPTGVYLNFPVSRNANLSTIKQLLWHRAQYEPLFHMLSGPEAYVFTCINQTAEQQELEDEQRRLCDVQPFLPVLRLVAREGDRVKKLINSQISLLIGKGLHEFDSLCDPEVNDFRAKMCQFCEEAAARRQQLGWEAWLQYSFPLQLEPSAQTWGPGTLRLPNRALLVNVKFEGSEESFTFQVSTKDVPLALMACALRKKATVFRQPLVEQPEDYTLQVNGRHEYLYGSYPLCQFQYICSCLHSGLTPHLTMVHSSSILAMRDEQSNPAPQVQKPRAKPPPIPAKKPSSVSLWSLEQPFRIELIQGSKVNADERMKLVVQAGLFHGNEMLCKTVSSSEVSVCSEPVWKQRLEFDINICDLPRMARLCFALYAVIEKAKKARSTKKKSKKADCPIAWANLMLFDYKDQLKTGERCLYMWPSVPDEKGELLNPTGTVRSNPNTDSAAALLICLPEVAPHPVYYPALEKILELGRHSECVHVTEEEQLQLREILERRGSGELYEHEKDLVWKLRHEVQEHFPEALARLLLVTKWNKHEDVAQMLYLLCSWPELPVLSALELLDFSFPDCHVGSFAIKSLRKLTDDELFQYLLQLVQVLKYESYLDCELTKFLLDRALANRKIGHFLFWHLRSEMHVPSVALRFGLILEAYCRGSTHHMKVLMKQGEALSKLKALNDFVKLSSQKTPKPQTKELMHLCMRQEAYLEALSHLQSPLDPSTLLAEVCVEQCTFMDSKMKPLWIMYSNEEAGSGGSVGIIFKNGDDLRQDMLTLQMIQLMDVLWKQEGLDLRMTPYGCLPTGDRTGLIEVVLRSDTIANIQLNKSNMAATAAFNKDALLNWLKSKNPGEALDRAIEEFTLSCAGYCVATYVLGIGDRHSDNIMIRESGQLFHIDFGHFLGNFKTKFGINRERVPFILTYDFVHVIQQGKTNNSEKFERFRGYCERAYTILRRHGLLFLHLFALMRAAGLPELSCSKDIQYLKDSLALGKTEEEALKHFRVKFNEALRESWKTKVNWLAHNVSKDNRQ

[2] = MRT in Beagle dog at 1 mg/kg, iv measured over 24 hrs by LC/MS/MS analysis; type: ADME, organism-based, Canis lupus familiaris; conditions: in vivo
How it was run: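 Intravenous 1 mg/kg and oral 5 mg/kg doses. Vehicle: 5% ethanol/55% PEG 400/40% water for rats and dogs; 5% ethanol/22% PEG 400/73% water for cynomolgus; 5% ethanol/25% PEG 400/70% water for rhesus. Half-life and MRT from iv; mean ± SD, n = 3 per route.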

[3] = system: Rattus norvegicus; experiment: Antiarthritic activity in po dosed Lewis rat model of Freund's incomplete adjuvant-induced arthritis administered for 7 days at 12 hrs interval starting from day 10 to day 16 post-immunization by microscopic analysis; type: functional; conditions: 168 h, time 7 day
How it was run: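 Female Lewis rats with established collagen-induced arthritis dosed orally twice daily for 7 days at 0.3, 1 and 3 mg/kg, starting day 10 after second collagen immunization. Joint histopathology scored for pannus formation, cartilage damage, bone resorption and periosteal bone formation; ED50 derived. n = 8/treatment group, n = 4 normal controls.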

N#Cc1c(N)nc(N)nc1N[C@H](c1nc2c(F)ccc(Cl)c2c(=O)n1-c1cccnc1)C1CC1 [GS-9901]
EC50 [1]: 0.31 nM
MRT [2]: 2.01 h
ED50 [3]: 0.6 mg/kg
